Assay outcomes as filed in PubChem.
EP2 mod: EP2 receptor modulators, cAMP readout, primary screen, cell-based, HTRF cAMP, PGE2 stimulation | Prostaglandin E2 receptor EP2 subtype (Homo sapiens), P43116 | EP2-expressing cells, cAMP HTRF FRET, PGE2 co-stimulation | induction, % at 25 µM | 0.83% of 260,000 active;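 active means compounds whose cAMP rise, as percent of the full-agonist control response, exceeds 60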;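 further: rat C6 glioma line stably carrying human EP2 under a CMV promoter; the protocol text gives 20 µM as final concentration; 100% = response of wells given 1 µM PGE2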
Target sequence (P43116 whole entry, looked up): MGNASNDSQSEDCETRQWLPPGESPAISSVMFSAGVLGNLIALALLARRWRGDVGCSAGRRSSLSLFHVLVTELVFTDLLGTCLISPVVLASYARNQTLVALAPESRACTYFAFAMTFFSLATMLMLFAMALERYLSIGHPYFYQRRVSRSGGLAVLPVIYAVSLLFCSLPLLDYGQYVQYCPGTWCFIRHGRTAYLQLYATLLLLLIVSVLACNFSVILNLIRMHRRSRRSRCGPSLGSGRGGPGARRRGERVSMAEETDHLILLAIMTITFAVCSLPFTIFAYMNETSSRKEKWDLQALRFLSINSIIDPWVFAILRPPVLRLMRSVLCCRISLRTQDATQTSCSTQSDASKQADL
EP2 antag: human EP2 receptor antagonists, primary screen, TR-FRET cAMP, C6 glioma cells; inhibition, % at 25 µM; 0.52% of 260,000 active; Prostaglandin E2 receptor EP2 subtype (Homo sapiens), P43116; C6 glioma cells expressing human EP2; cells stimulated with saturating PGE2;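 active means percent inhibition above 40 after rounding to a whole number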;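 further: rat C6 glioma host cells with rolipram phosphodiesterase inhibitor present; the protocol text gives 20 µM as final concentration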
Thrombin inh: human alpha-thrombin inhibitors, primary screen, counter-screen for coagulation protease inhibitor project, biochemical, 1536-well, fluorogenic AMC substrate; Prothrombin (Homo sapiens), P00734; Boc-VPR-AMC fluorogenic substrate cleavage; inhibition, % at 5 µM; 0.26% of 220,000 active; AID 1046, 2008;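 active means inhibition at or above 40%; inactive means inhibition below 40%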;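 further: 0% = enzyme with no compound and 100% = wells without enzyme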
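Test system: human alpha-thrombin; medium: pH 7.5 Tris-saline with Tween 20; times: reaction at room temperature; signal: AMC fluorescence at 355 nm excitation and 460 nm emission; also added: Boc-VPR-AMC substrate, 15 µM final; dosing: one concentration per compound, 5 µM, with 0.2% DMSO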
KLK5 inh: human KLK5 protease inhibitors, primary screen, biochemical, 1536-well; 0.59% of 210,000 active; Kallikrein-5 (Homo sapiens), Q9Y337; inhibition, % at 5 µM; recombinant hK5, fluorogenic AMC substrate cleavage; AID 873, 2007;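 active means inhibition of 40% or more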;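 further: 0% = enzyme controls without compound and 100% = no-enzyme blanks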
FXIIa inh 1536: human FXIIa protease inhibitors, primary screen, biochemical, 1536-well | purified FXIIa, Boc-QGR-AMC fluorogenic substrate, 2 h | inhibition, % at 5 µM | 0.3% of 220,000 active; in the data active means inhibition above about 40%;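 further: 0% = enzyme with no compound and 100% = blank without enzyme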
FXIa inh: human FXIa protease inhibitors, primary screen, biochemical, 1536-well | purified FXIa, Boc-Glu-Ala-Arg-AMC fluorogenic substrate | Coagulation factor XI (Homo sapiens), P03951 | 0.14% of 220,000 active | inhibition, % at 5 µM;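 active means inhibition of at least 40%; inactive means inhibition below 40%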;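 further: fluorescence of freed AMC excited at 355 nm; 0% = enzyme without compound and 100% = no enzyme blank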
EP2 cAMP induct: cAMP induction in EP2, EP4, beta2-AR and parental cells, confirmation, counter-screen for EP2 modulator project, cell-based, five parallel assays, C6 glioma, HEK293. shares compounds with EP2 mod. cAMP HTRF induction; plus low (about EC15) PGE2 agonist. calls only at 20 µM (by protocol). 47% of 1,300 active;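 active means cAMP induction above 50% in the main assay while under 30% in all four parallel counter assays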;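 further: rat C6 glioma cells stably expressing human EP2 receptor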
The depositor's hits bear a star; i = inactive; nt = not tested or not shown; + = active, no number; ! = not confirmed by another sample. Rows were chosen to be rich in hits. Some 2.1% of all compounds tested hit in one or more screens of this group.

SMILES	EP2 mod	EP2 antag	Thrombin inh	KLK5 inh	FXIIa inh 1536	FXIa inh	EP2 cAMP induct
CCC1C/C(=C/c2ccco2)C(=O)/C(=C/c2ccco2)C1 (stereo not given)	68.3*	7.6	-0.2	-12.3	11.5	6.4	i
Cc1ccc(CSc2nc3ccccc3cc2C=O)cc1	70.7*	10.1	9.2	-0.7	28.9	19.7	i
Cc1ccccc1CN(C)CC(=O)Nc1ccccc1-c1ccccc1	53.0	8.3	-1.6	0.1	11.5	5.9	nt
COc1ccc(C(=O)Nc2cc(-c3nc4ccccc4o3)ccc2Cl)cc1Br	5.8	10.7	nt	nt	nt	nt	nt
Cc1cc(C)c2cc(C(c3nnnn3C3CCCCC3)N3CCCCCC3)c(=O)[nH]c2c1 (stereo not given)	6.0	12.1	nt	nt	nt	nt	nt
C=CCN1C(=O)N(/C=C/C)c2cccc3cccc1c23	68.2*	5.7	0.0	-3.4	-4.4	-3.8	+
CN(C)CCN(Cc1ccncc1)Cc1c(Cl)cccc1Cl	-13.4	5.3	nt	nt	nt	nt	nt
COc1ccc(-c2cc(C(=O)OCC(=O)c3cccc([N+](=O)[O-])c3)c3cc(C)ccc3n2)cc1	21.3	1.8	-1.1	-13.3	2.6	7.7	nt
CCn1c(/C=C/c2ccccc2C)nc2ccccc2c1=O	-0.4	4.9	5.7	4.7	15.2	4.3	nt
CCCCCOC(=O)c1[nH]c2c(c1C)C(=O)C(C(=O)OC)C(C)C2 (stereo not given)	90.7*	12.3	1.6	-3.1	14.6	4.1	+
COc1ccc2c(c1)OC1(CCN(CC(O)c3ccccc3)CC1)CC2O (stereo not given)	-37.0	4.5	nt	nt	nt	nt	nt
Cc1cc(NC(=O)Cn2nnc3sc4c(c3c2=O)CCC(C(C)(C)C)C4)no1 (stereo not given)	50.8	7.1	-1.6	5.9	3.9	-1.0	i
O=C(Nc1cc(-c2nc3ccccc3s2)c(Cl)cc1Cl)c1cccnc1	-28.3	10.0	nt	nt	nt	nt	nt
O=C(NCc1ccco1)c1ccc(=O)[nH]n1	67.3*	12.5	-8.8	-12.7	13.8	-3.9	i
CCOCCCNC(=O)c1ncoc1-c1ccc(F)cc1	-23.2	4.2	nt	nt	nt	nt	nt
CCOC(=O)c1c(-c2ccc(C)o2)csc1NC(=O)CN1CCN(CC)CC1	-4.1	10.1	6.1	-9.7	19.5	-1.2	nt
COc1ccc(-n2c(CCc3ccccc3)nnc2SCC(=O)c2ccccc2)cc1	52.5	14.9	0.3	-7.0	12.1	6.4	i
Cc1ccc(S(=O)(=O)n2c3ccc(F)cc3c3nc(C)sc32)cc1	94.9*	4.7	-0.6	-6.1	9.5	4.2	+
C=C1CCC(=O)C(C)CCC2C1CC2(C)C (stereo not given)	9.9	10.7	nt	nt	nt	nt	nt
CCOCCCNC(=O)Cn1nc(C)n2c(cc3sccc32)c1=O	3.2	nt	nt	nt	nt	nt	nt
CN(CC(=O)Nc1ccccc1Oc1ccccc1)Cc1ccccc1F	66.8*	4.1	-5.4	-1.5	5.8	2.4	+
Cc1ccc(-c2csc3ncnc(N4CCc5ccccc5C4)c23)cc1	69.8*	4.0	-7.1	-6.4	-2.2	-5.6	i
COc1ccc(N2C(=O)N(Cc3ccc(C)cc3)c3ccccc3S2(=O)=O)cc1	78.7*	3.8	-8.6	-6.1	8.7	-1.8	+
Cc1oc(-c2ccccc2)cc1C(=O)Nc1cccc(/C=C/C(=O)O)c1	91.6*	9.5	-0.7	7.7	8.3	3.6	+
CCOC(=O)C1=C(C)OC(N)=C(C#N)C1c1ccsc1 (stereo not given)	14.8	9.1	-2.3	-7.2	1.4	1.4	nt
C=C1CCC2C(CC2(C)C)C(=C)CC/C1=N/O (stereo not given)	55.0	14.8	nt	nt	nt	nt	i
CC(C)NC(=O)NC(=O)CSc1nnc(COc2ccccc2F)n1C(C)C1CC2CCC1C2 (stereo not given)	57.2	6.1	-0.2	-6.8	15.6	1.7	i
